Each structure is given as a SMILES string. Activity calls are given as the source filed them. No cut-off for these calls is given here.

We go through 6 compounds from ChEMBL document CHEMBL2331251, “Synthesis and biological evaluation of nucleoside analogues than contain silatrane on the basis of the structure of acyclovir (ACV) as novel inhibitors of hepatitis B virus (HBV)” (Bioorg Med Chem Lett, 2013).

A short description of series [1]: Cytotoxicity against human HepG2.2.15 cells assessed as reduction in number of viable cells after 3 days by MTT assay. Format: cell-based, HepG2 2.2.15. The procedure, abridged: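 Confluent HepG2.2.15 cultures were exposed to test compounds for 3 days, with six cultures for each of two dilutions. MTT (5 g/l) was added 4 h before the end, cells were dissolved in DMSO, and OD was read at 570 nm. CC50 (50% reduction in viable cells or OD) was calculated by the Berkson logit method. Mean ± SD of three independent experiments.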
In general terms: Tetrazolium dyes change colour on reduction, which living cells bring about.

The subject of series [2] is Hepatitis B virus. The experiment in a line: Antiviral activity against Hepatitis B virus transfected in human HepG2.2.15 cells assessed as inhibition of HBeAg secretion after 6 days by ELISA. It counts as functional, organism-based. Conditions: HepG2 2.2.15, 144 h. The procedure, abridged: (§1)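 HepG2.2.15 cells in DMEM with 10% FBS at 37 °C, 5% CO2, seeded at about 5 × 10⁵/well. After 24 h, compound was added at a range of concentrations, and media were replaced every 2 days for 6 days. Media were spun at 5000 rpm for 10 min, and secreted HBsAg and HBeAg were measured by ELISA. IC50 is the mean ± SD of three independent experiments.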

Series [3] concerns Mus musculus. Put plainly: Immunoregulatory activity in Hepatitis B virus infected transgenic mouse assessed as increase in CD4+/CD8+ population in peripheral blood at 100 mg/kg qd for 1 month by flow cytometry (reference value: 0.9 +/-0.2%). Format: functional.
Series [4] concerns Mus musculus. The experiment in a line: Immunoregulatory activity in Hepatitis B virus infected transgenic mouse assessed as increase in CD8+ population in peripheral blood at 100 mg/kg qd for 1 month by flow cytometry (reference value: 14.1 +/-1.4%). It counts as functional. (In general: A flow cytometer gives signals particle by particle.)
For series [5], the system named is Mus musculus. The experiment in a line: Immunoregulatory activity in Hepatitis B virus infected transgenic mouse assessed as increase in cytokine IL-2 mRNA level in liver at 100 mg/kg qd for 1 month by qPCR analysis. More on the design: dose 100 mg/kg. Format: functional, organism-based. The method, boiled down:
(§2)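 Liver IFN-γ and IL-2 mRNA were measured by qPCR with mouse-specific primers, normalized to GAPDH, 40 cycles, in duplicate. HBV transgenic mice (10 per group) had been dosed at 100 mg/kg once daily for one month in 0.1% DMSO, and livers were taken at day 30. Mean ± SD of 10 mice.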
On the technique in general: Real-time PCR tracks product formation cycle by cycle.

Series [6] concerns Mus musculus. The experiment in a line: Immunoregulatory activity in Hepatitis B virus infected transgenic mouse assessed as increase in CD3+ population in peripheral blood at 100 mg/kg qd for 1 month by flow cytometry (reference value: 30.1 +/-2.9%). Format: functional.
The subject of series [7] is Mus musculus. Put plainly: Immunoregulatory activity in Hepatitis B virus infected transgenic mouse assessed as increase in cytokine IFN gamma level in serum at 100 mg/kg qd for 1 month by ELISA. Also on record: dose 100 mg/kg. Format: functional, organism-based. The method, boiled down: (§3)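 Serum IFN-γ and IL-2 were measured by ELISA in HBV transgenic mice (10 per group) after 100 mg/kg once daily for one month in 0.1% DMSO, with sera collected at day 30. Mean ± SD of 10 mice.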

In series [8] the test system is Mus musculus. The experiment in a line: Immunoregulatory activity in Hepatitis B virus infected transgenic mouse assessed as increase in CD4+ population in peripheral blood at 100 mg/kg qd for 1 month by flow cytometry (reference value: 13.6 +/-2.7%). It counts as functional.
Series [9] has as its system Hepatitis B virus. Put plainly: Antiviral activity against Hepatitis B virus transfected in human HepG2.2.15 cells assessed as inhibition of HBsAg secretion after 6 days by ELISA. It counts as functional, organism-based. Particulars: HepG2 2.2.15, 144 h. The procedure, abridged:
as §1

Series [10] deals with Mus musculus. Put plainly: Immunoregulatory activity in Hepatitis B virus infected transgenic mouse assessed as increase in cytokine IL-2 level in serum at 100 mg/kg qd for 1 month by ELISA. Format: functional, organism-based. Also on record: dose 100 mg/kg. The method, boiled down:
as §3

Series [11] deals with Mus musculus. The experiment in a line: Immunoregulatory activity in Hepatitis B virus infected transgenic mouse assessed as increase in cytokine IFN gamma mRNA level in liver at 100 mg/kg qd for 1 month by qPCR analysis. More on the design: dose 100 mg/kg. Format: functional, organism-based. The procedure, abridged: as §2
For series [12], the system named is Hepatitis B virus. Put plainly: Antiviral activity against Hepatitis B virus infected in transgenic mouse assessed as decrease in serum HBeAg level at 100 mg/kg qd for 1 month by ELISA. Format: functional, organism-based. Also on record: dose 100 mg/kg. The procedure, abridged:
(§4)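 HBV transgenic mice (C57BL/6 background, 3.2 Kb HBV DNA, backcrossed to C57BL/6J), 8 weeks old, equal numbers of each sex, matched for serum HBsAg. Ten per group. Dosed 100 mg/kg once daily for one month in 0.1% DMSO. Groups included saline and 0.1% DMSO. Sera were taken at day 30, and HBsAg and HBeAg were measured by ELISA kit. Mean ± SD of 10 mice.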

For series [13], the system named is Hepatitis B virus. Put plainly: Antiviral activity against Hepatitis B virus infected in transgenic mouse assessed as decrease in serum HBsAg level at 100 mg/kg qd for 1 month by ELISA. It counts as functional, organism-based. Also on record: dose 100 mg/kg. The method, boiled down:
as §4

In series [14] the test system is Hepatitis B virus. The experiment in a line: Antiviral activity against Hepatitis B virus infected in transgenic mouse assessed as decrease in viral DNA level in liver at 100 mg/kg qd for 1 month by qPCR analysis. It counts as functional, organism-based. More on the design: dose 100 mg/kg. The procedure, abridged: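 HBV transgenic mice, 8 weeks old, sex- and HBsAg-matched, 10 per group. Given 100 mg/kg daily for one month, solubilized with 0.1% DMSO. Livers were harvested after 30 days. HBV DNA was extracted and quantified by qPCR with a commercial HBV DNA kit, 40 cycles, normalized to GAPDH, run in duplicate. Mean ± SD of 10 mice.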

In the case of `CC1CN2CC(C)O[Si](CCCNC(=O)CCC(=O)OCCOCn3cnc4c(=O)[nH]c(N)nc43)(O1)O[C@@H](C)C2` (stereo partly specified), in [1], the CC50 (as a rule, the concentration giving 50% cytotoxicity) at 72 h worked out at 467 µM. The figures for the IC50 in series [2] and in series [9] were 89.8 µM and 34.5 µM, respectively. In addition, the Activity is reported as 1.6% in series [3], 20.6% in [4], 48.3% in [6] and 33% in series [8]. Also, the result in [5], in [7], in [10] and in series [11] was Active. The inhibition result in series [12], in series [13] and in series [14] was “Active” throughout.

With `CC1CN2CC(C)O[Si](CCCNC(=O)CCCC(=O)OCCOCn3cnc4c(=O)[nH]c(N)nc43)(OC[C@@H]2C)O1` (stereo partly specified), the CC50 at 72 h in series [1] was found to be 732 µM. Moreover, the IC50 (in general, the concentration needed to halve the response being measured) in series [2] came out at 486 µM; in [9], 141 µM.

On to `Nc1ccn([C@@H]2CS[C@H](CO)O2)c(=O)n1` [LAMIVUDINE], for which the CC50 at 72 h in [1] was more than 1000 µM. For the same compound, the IC50 in [2] was more than 1000 µM; in [9] it was 406 µM. The Activity worked out at 1.2% in series [3], 16.7% in [4], 34.1% in series [6] and 19.3% in series [8]. Moreover, the outcome in [5], in series [7], in series [10] and in [11] was Active. Further, the inhibition entry in series [14] was “Active”.

On to `Nc1nc2c(ncn2COCCOC(=O)CCC(=O)NCCC[Si]23OCCN(CCO2)CCO3)c(=O)[nH]1`, for which the cytotoxic concentration (CC50) at 72 h in series [1] is 485 µM. The results for the IC50 in series [2] and in series [9] were 125 µM and 79.7 µM, respectively.

In the case of `Nc1nc2c(ncn2COCCO)c(=O)[nH]1` [ACYCLOVIR], the CC50 at 72 h in series [1] was found to be 630 µM. In addition, the half-inhibitory concentration (IC50) in series [2] and in [9] was more than 1000 µM in each case. Further, the Activity in [3] was 1.2%; in series [4], 15.1%; in series [6], 31.2%; in [8] it was 18.7%. Further, the outcome in series [5], in series [7], in series [10] and in [11] was Active.

Consider `Nc1nc2c(ncn2COCCOC(=O)CCCC(=O)NCCC[Si]23OCCN(CCO2)CCO3)c(=O)[nH]1`, for which, in series [1], the cytotoxic concentration (CC50) at 72 h came to 570 µM. Also, the IC50 is 160 µM in series [2] and 90.4 µM in series [9].
